Published values gathered from unrelated publications.
Compare with care: the assays were run in different laboratories.
RAF1: RAF proto-oncogene serine/threonine-protein kinase (RAF1, Homo sapiens, UniProt P04049)
RAF1 Y340D/Y341D: RAF proto-oncogene serine/threonine-protein kinase (RAF1, Homo sapiens, UniProt P04049, Y340D/Y341D)

`CCOCCn1cc(C(=O)Nc2ccc(-n3nc(-c4cccnc4)cc3C(F)(F)F)cn2)ccc1=O` has a remaining binding of 100% (RAF1; cell-free assay; competition with immobilised ligand; 1 µM).
For `COc1cc(Cl)c(C(=O)N[C@@H](CN[C@H]2CC[C@@H](N)CC2)Cc2ccc(C#N)cc2)cc1-c1ccc(CN[C@H](C)c2ccc(C)cc2)o1`, the remaining activity was 97% (RAF1; enzyme activity; inhibitor; 1 µM).
For `Cc1[nH]c(/C=C2\C(=O)Nc3ccc(F)cc32)c(C)c1C(=O)N[C@H]1CCN(C(=O)N(C)C)C1`, the remaining activity was 100% (RAF1; enzyme activity; inhibitor; 1 µM).
`Cc1ccc(NC(=O)c2ccc(C)c(C(F)(F)F)c2)cc1C#Cc1nn(C2CCC(O)CC2)c2ncnc(N)c12` (stereo not drawn) has a remaining signal of 24% (RAF1; cell-free assay; 10 µM).
`CNC(=O)c1cc2c(Oc3ccc(NC(=O)C4(C(=O)Nc5ccc(F)cc5)CC4)cc3)ccnc2cc1OC` gave an inhibition of 83% (RAF1; enzyme activity; inhibitor; radiometric; 1 µM).
With `COc1cc2ncnc(Nc3ccc(Oc4ccccc4)cc3C)c2cc1OC` the inhibition was 27% (RAF1 Y340D/Y341D; enzyme activity; inhibitor; 1 µM).
The remaining signal of `O=C1Nc2ccc(Cl)cc2C1=Cc1cc(Cl)c(O)c(Cl)c1` is reported as 6.93% (RAF1; cell-free assay; 0.5 µM).
The remaining binding of `CNC(=O)Nc1ccc2c(c1)CC[C@@]21OC(=O)N(CC(=O)N(Cc2ccc(F)cc2)[C@@H](C)C(F)(F)F)C1=O` is reported as 100% (RAF1; cell-free assay; competition with immobilised ligand; 1 µM).
For `O=C(Nc1cnn(-c2csc(C(=O)NC3COC3)c2)c1)Nc1c(F)cccc1Cl`, the remaining activity was 92.5% (RAF1; enzyme activity; inhibitor; 5 µM).
`CC(C)(C)c1nc(-c2cccc(NS(=O)(=O)c3c(F)cccc3F)c2F)c(-c2ccnc(N)n2)s1` has a remaining activity of 1% (RAF1 Y340D/Y341D; enzyme activity; inhibitor; radiometric; 1 µM).
`C[C@@H]1CCN(C(=O)CC#N)C[C@@H]1N(C)c1ncnc2[nH]ccc12` has a remaining signal of 95.5% (RAF1; cell-free assay; inhibitor; 0.5 µM).
`Cc1cc(-n2nc(Cc3cc(F)cc(C(F)(F)F)c3)nc2C)ccc1C(N)=O` gave a remaining binding of 87% (RAF1; cell-free assay; competition with immobilised ligand; 1 µM).
For `CSc1nc(C)c(-c2ccnc(Nc3ccc(N4CCOCC4)cc3)c2)[nH]1`, the inhibition was 64.1% (RAF1; enzyme activity; inhibitor; 10 µM).
With `Nc1c(C(=O)NCc2ccc(C(=O)NCCCC3CCCCC3)cc2)cnn1-c1ccccc1` the remaining binding was 100% (RAF1; cell-free assay; competition with immobilised ligand; 0.1 µM).
The inhibition of `Cc1ccc(Nc2nccc(N(C)c3ccc4c(C)n(C)nc4c3)n2)cc1S(N)(=O)=O` is reported as 77% (RAF1; enzyme activity; inhibitor; 0.3 µM).
`N#Cc1ccc(Nc2ccc3[nH]c(=O)[nH]c3c2)c(Cl)c1` has a remaining binding of 68% (RAF1; cell-free assay; competition with immobilised ligand; 1 µM).
For `N#CCCc1ccc2c(c1)-c1[nH]c3ccc([N+](=O)[O-])cc3c1CC(=O)N2`, the remaining signal was 104% (RAF1; cell-free assay; 0.5 µM).
`CCOC(=O)c1cc2cc(-c3cc(C(=O)NCc4ccc(C(=O)O)cc4)nn3C)ccc2[nH]1` gave a remaining binding of 100% (RAF1; cell-free assay; competition with immobilised ligand; 0.1 µM).
The inhibition of `COc1cc(-c2cc(-c3ccc(N4CCNCC4)cc3)cnc2N)cc(OC)c1OC` is reported as 2% (RAF1; enzyme activity; inhibitor; 0.1 µM).
`CNCc1ccc(-c2cc(-c3nc(-c4ccc(S(=O)(=O)C(C)C)cc4)cnc3N)on2)cc1` has an inhibition of 0% (RAF1; enzyme activity; inhibitor; 0.4 µM).
`CCN(CC)CCNC(=O)c1c(C)[nH]c(/C=C2\C(=O)Nc3ccc(F)cc32)c1C` has a remaining signal of 110% (RAF1; cell-free assay; 0.5 µM).
With `CCCOc1ccc(OC)c(F)c1C(=O)c1ccc(C(=O)N[C@@H]2CNC[C@H]2NC(=O)c2ccc3[nH]ncc3c2)cc1` the remaining activity was 109% (RAF1; enzyme activity; inhibitor; 10 µM).
`Cc1ccc(C(=O)Nc2ccc(CN3CCN(C)CC3)c(C(F)(F)F)c2)cc1C#Cc1cnc2cccnn12` has a remaining activity of 61% (RAF1; enzyme activity; inhibitor; 23.5 nM).
`C[C@H](NC(=O)c1cnc2n1[C@](C)(Cc1ccc(C#N)cc1)C(=O)N2c1cc(Cl)c(F)c(Cl)c1)C(=O)NC1(c2ccccn2)CC1` gave a remaining binding of 100% (RAF1; cell-free assay; competition with immobilised ligand; 1 µM).
`O=C(CSc1nc2nccnc2c(=O)n1CCc1ccccc1)Nc1nccs1` has an inhibition of 3% (RAF1 Y340D/Y341D; enzyme activity; inhibitor; 10 µM).
For `C=CC(=O)Nc1cc(Nc2nccc(Nc3cc(Cl)c(F)cc3C(C)(C)O)n2)c(OC)cc1N1CC[C@@H](N(C)C)C1`, the inhibition was 10% (RAF1; enzyme activity; inhibitor; 1 µM).
With `CCN(CC)CCNC(=O)c1c(C)[nH]c(/C=C2\C(=O)Nc3ccc(F)cc32)c1C` the remaining activity was 95% (RAF1; enzyme activity; inhibitor; 1 µM).
With `CC(=O)N1CCC(c2ccc(C(=O)NC(=N)N)cc2C(F)(F)F)CC1` the remaining binding was 100% (RAF1; cell-free assay; competition with immobilised ligand; 1 µM).
The inhibition of `CCOc1cc(-c2nncn2C)ccc1Nc1ncc2cc(C)nc(NCC(C)(C)C)c2n1` is reported as ≤ 15% (RAF1 Y340D/Y341D; cell-free assay; TR-FRET; 1 µM).
`CN(C)C1CCN(CC#Cc2nn(C3CCCC3)c3nc(NCc4ccccc4)ncc23)C1` (stereo not drawn) gave an inhibition of -4% (RAF1 Y340D/Y341D; enzyme activity; inhibitor; FRET; 1 µM).
